The values that follow come from ChEMBL document CHEMBL3351549, “Discovery of a Potent and Selective BCL-XL Inhibitor with in Vivo Activity” (ACS Med Chem Lett, 2014).

pEC50, pKd, pKi: −log10 of the molar value. Activity calls are given as the source filed them. The rule behind the calls is not given here. Bounds are passed on as bounds.

For data set [1], the target named is T1, Bcl-2-like protein 1 (Homo sapiens, UniProt Q07817). Put plainly: Inhibition of BCL-XL (unknown origin) incubated for 1 hr by TR-FRET assay. Background: Time-resolved FRET reads energy transfer from a long-lived donor to a nearby acceptor.
The target in data set [2] is T1, Bcl-2-like protein 1. Nature of the data set: Inhibition of BCL-XL (unknown origin) incubated for 1 hr in presence of 1% human serum by TR-FRET assay.
Data set [3] has as its target Apoptosis regulator Bcl-2 (Homo sapiens, UniProt P10415). Put plainly: Inhibition of BCL-2 (unknown origin) incubated for 1 hr by TR-FRET assay.
The nature of data set [4]: Cytotoxicity against BCL-XL-dependent human NCI-H146 cells in presence of 10% human serum incubated for 48 hrs by Cell titerGlo reagent based assay. The format is functional. Conditions: NCI-H146, 48 h. Background: In ATP-based viability assays light output follows the ATP content of the culture.
For data set [5], the target named is T1, Bcl-2-like protein 1. Put plainly: Binding affinity to BCL-XL (unknown origin).
Data set [6] is described as follows: Cytotoxicity against BCL-XL-dependent human NCI-H146 cells in presence of 10% human serum.
Data set [7] in a line: Cmax in SCID-Beige mouse at 5 mg/kg, ip. In kind it is ADME, organism-based. On the set-up: dose 5 mg/kg, route intraperitoneal. Conditions: in vivo. A digest of the protocol: (§1)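 Nontumor-bearing SCID-Beige mice got a single IP dose of 5 mg/kg. Vehicle was 5% DMSO, 10% EtOH, 20% Cremophor ELP and 65% DSW. Pharmacokinetic parameters were taken from plasma exposure after the single dose.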

A short description of data set [8]: Tmax in SCID-Beige mouse at 5 mg/kg, ip. In kind it is ADME, organism-based. Also noted: dose 5 mg/kg, route intraperitoneal. Conditions: in vivo. A digest of the protocol:
as §1

Data set [9] in a line: AUC in SCID-Beige mouse at 5 mg/kg, ip. In kind it is ADME, organism-based. On the set-up: dose 5 mg/kg, route intraperitoneal. The following applies: plasma. The gist of the method:
as §1

Data set [10] can be described thus: Drug concentration in SCID-Beige mouse at 5 mg/kg, ip after 12 hrs. The following applies: in vivo, read-out: Drug uptake. Also noted: dose 5 mg/kg, route intraperitoneal. The format is ADME, organism-based. The gist of the method:
as §1

For a further data set, the target named is T2, Bcl-2-like protein 2 (Homo sapiens, UniProt Q92843).
T2 sequence (Q92843 whole entry): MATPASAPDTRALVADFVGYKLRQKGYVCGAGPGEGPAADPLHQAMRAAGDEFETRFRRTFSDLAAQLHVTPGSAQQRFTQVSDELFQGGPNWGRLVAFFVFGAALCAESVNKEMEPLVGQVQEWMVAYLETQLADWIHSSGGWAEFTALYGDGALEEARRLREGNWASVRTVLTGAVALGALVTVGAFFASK
Nature of the data set: Binding affinity to BCL-W (unknown origin).

Data set [11] concerns the target Induced myeloid leukemia cell differentiation protein Mcl-1 (Homo sapiens, UniProt Q07820). Put plainly: Binding affinity to MCL1 (unknown origin).
Data set [12] relates to Mus musculus. Put plainly: Reduction in platelets count in SCID-Beige mouse at 5 mg/kg, ip after 6 hrs. The format is functional, organism-based. On the set-up: dose 5 mg/kg. The gist of the method: (§2)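 Nontumor-bearing female SCID-Beige mice received a single IP dose of 5 mg/kg in the 5% DMSO/10% EtOH/20% Cremophor ELP/65% DSW vehicle. Blood was taken by retro-orbital bleed at regular intervals after dosing and platelets were counted.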

For data set [13], the system named is Mus musculus. Nature of the data set: Reduction in platelets count in SCID-Beige mouse at 5 mg/kg, ip after 72 hrs. In kind it is functional, organism-based. On the set-up: dose 5 mg/kg. The gist of the method: as §2
Data set [14] can be described thus: Antitumor activity against BCL-XL-dependent human NCI-H146 cells xenografted in SCID-Beige mouse assessed as tumor growth inhibition at 5 mg/kg, ip for 14 days. The format is functional. The following applies: route intraperitoneal. A digest of the protocol: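 Female SCID-Beige mice carried subcutaneous NCI-H146 xenografts and were dosed at 5 mg/kg IP QD ×14, or with an equal volume of vehicle (5% DMSO/10% EtOH/20% Cremophor ELP/65% DSW). There were 5 mice per time point. Tumor volume was calculated as W²·L·0.5 from perpendicular diameters and tracked over time. Treated and untreated groups were compared by Student's t test (p < 0.05).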

One may read the pKi as −log10 of the Ki, conventionally taken in molar units. What is called pEC50 is the EC50 on a negative log10 scale, so that one unit is a factor of ten. A word on the pKd: it is −log10 of the Kd, conventionally taken in molar units. As a reminder, the Cmax is the maximum level reached in the sampled fluid or tissue. As usually defined, the Tmax is the time from dosing to the highest level. For orientation: AUC means concentration integrated over time.

T1 sequence (Q07817 whole entry): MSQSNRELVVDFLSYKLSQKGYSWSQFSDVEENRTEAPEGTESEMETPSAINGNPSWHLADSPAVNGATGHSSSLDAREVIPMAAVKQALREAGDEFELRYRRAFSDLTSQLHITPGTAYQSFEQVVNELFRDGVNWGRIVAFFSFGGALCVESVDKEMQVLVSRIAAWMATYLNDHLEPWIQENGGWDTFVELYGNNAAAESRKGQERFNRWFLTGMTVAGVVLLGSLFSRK
Chain of Apoptosis regulator Bcl-2 (P10415 whole entry): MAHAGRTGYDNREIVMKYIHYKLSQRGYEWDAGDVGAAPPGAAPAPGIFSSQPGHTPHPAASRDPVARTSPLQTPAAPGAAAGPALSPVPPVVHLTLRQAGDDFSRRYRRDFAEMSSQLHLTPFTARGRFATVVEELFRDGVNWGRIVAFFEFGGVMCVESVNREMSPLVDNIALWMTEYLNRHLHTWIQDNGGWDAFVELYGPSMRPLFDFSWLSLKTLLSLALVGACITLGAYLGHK
Chain of Induced myeloid leukemia cell differentiation protein Mcl-1 (Q07820 whole entry): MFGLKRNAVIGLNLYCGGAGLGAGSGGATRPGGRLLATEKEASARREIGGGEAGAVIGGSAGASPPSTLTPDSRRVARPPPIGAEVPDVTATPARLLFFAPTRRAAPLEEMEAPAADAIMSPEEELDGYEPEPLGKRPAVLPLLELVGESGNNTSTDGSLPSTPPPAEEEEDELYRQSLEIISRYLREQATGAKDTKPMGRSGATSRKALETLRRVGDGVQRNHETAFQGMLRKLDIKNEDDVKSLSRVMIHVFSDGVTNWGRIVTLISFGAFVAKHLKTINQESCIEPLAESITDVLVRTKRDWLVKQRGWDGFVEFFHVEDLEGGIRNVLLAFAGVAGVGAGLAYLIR

As to `CN(C)CC#Cc1ccc(OCCCc2sc(N3CCc4cccc(C(=O)Nc5nc6ccccc6s5)c4C3)nc2C(=O)O)cc1F`, the pKi at Bcl-2-like protein 1 [1] was 11.00; at Bcl-2-like protein 1 [2], 8.95; in [3] it was 7.06. Further, the pEC50 in [4] is 7.29.

On to `O=C(Nc1nc2ccccc2s1)c1cccc2c1CN(c1nc(C(=O)O)c(CCOc3cccc(-n4ncc5cncnc54)c3)s1)CC2`, for which the pKi was 8.65 on Bcl-2-like protein 1 [1], 7.39 on Bcl-2-like protein 1 [2] and 7.00 in [3].

`O=C(Nc1nc2ccccc2s1)c1cccc2c1CN(c1nc(C(=O)O)c(CCCOc3ccc(-n4cccn4)cc3)s1)CC2`: the figures for the pKi (at Bcl-2-like protein 1 [1]; at Bcl-2-like protein 1 [2]; in data set [3]) were more than 11.00, 9.00 and 6.82, respectively.

`O=C(Nc1nc2ccccc2s1)c1cccc2c1CN(c1nc(C(=O)O)c(CCCCOc3ccc(-n4ncc5cncnc54)cc3)s1)CC2`: at Bcl-2-like protein 1 [2], the pKi is 7.26.

As to `CN(C)CC#Cc1ccc(OCCCc2sc(N3CCc4cccc(C(=O)Nc5nc6ccccc6s5)c4C3)nc2C(=O)O)c(Cl)c1`, the values for the pKi (at Bcl-2-like protein 1 [2]; in [3]) were 9.39 and 6.55, respectively. Also, in data set [4], the pEC50 was 6.74.

On to `c1ccc(-n2ncc3cncnc32)cc1`, for which the pKd on Bcl-2-like protein 1 [5] was 2.40.

For the molecule `O=C(Nc1nc2ccccc2s1)c1cccc2c1CN(c1nc(C(=O)O)c(CCCOc3cccc(-n4ncc5cncnc54)c3)s1)CC2`, the values for the pKi (at Bcl-2-like protein 1 [1]; on Bcl-2-like protein 1 [2]; in [3]) were 9.47, 7.98 and 6.66, respectively.

For `CN(C)CC#Cc1cc(F)c(OCCCc2sc(N3CCc4cccc(C(=O)Nc5nc6ccccc6s5)c4C3)nc2C(=O)O)cc1F`, the values for the pKi (on Bcl-2-like protein 1 [1]; at Bcl-2-like protein 1 [2]; in [3]) were 10.52, 9.48 and 7.05, respectively. Also, the pEC50 in [4] was 6.90.

For the molecule `CN(C)CCCNc1ncnc2c1cnn2-c1ccc(OCCCc2sc(N3CCc4cccc(C(=O)Nc5nc6ccccc6s5)c4C3)nc2C(=O)O)cc1`, the negative-log Ki (pKi) on Bcl-2-like protein 1 [1] is more than 11.00; in [3], 6.62.

In the case of `CN1CCN(CCCNc2ncnc3c2cnn3-c2ccc(OCCCc3sc(N4CCc5cccc(C(=O)Nc6nc7ccccc7s6)c5C4)nc3C(=O)O)cc2)CC1`, the pKi at Bcl-2-like protein 1 [1] was more than 11.00; on Bcl-2-like protein 1 [2], 10.52.

Regarding `CN(C)CC#Cc1ccc(OCCCc2sc(N3CCc4cccc(C(=O)Nc5nc6ccccc6s5)c4C3)nc2C(=O)O)cc1`, the pKi was 10.70 at Bcl-2-like protein 1 [1] and 9.55 on Bcl-2-like protein 1 [2]. Moreover, in [4], the pEC50 is 6.22.

In the case of `O=C(Nc1nc2ccccc2s1)c1cccc2c1CN(c1nc(C(=O)O)c(CCCOc3ccc(-n4ncc5cncnc54)cc3)s1)CC2`, the pKi at Bcl-2-like protein 1 [1] is 10.38; at Bcl-2-like protein 1 [2], 9.42; in [3], 6.77.

As for `NCc1ccc(OCCCc2sc(-c3ccc4c(c3)/C(=N/Nc3nc5ccccc5s3)CCC4)nc2C(=O)O)cc1`, the pEC50 in [6] is 6.26.

With `O=C(Nc1nc2ccccc2s1)c1cccc2c1CN(c1nc(C(=O)O)c(CCOc3ccc(-n4ncc5cncnc54)cc3)s1)CC2` [A-1107969], the figures for the pKi (at Bcl-2-like protein 1 [1]; at Bcl-2-like protein 1 [2]; in [3]) were 7.91, 6.49 and 7.05, respectively.

On to `CN(C)CC#Cc1ccc(OCCCc2sc(N3CCc4cccc(C(=O)Nc5nc6ccccc6s5)c4C3)nc2C(=O)O)c(F)c1` [A-1155463], for which the pKi is more than 11.00 at Bcl-2-like protein 1 [1]; 10.00 on Bcl-2-like protein 1 [2]; 7.10 in [3]; 7.72 at Bcl-2-like protein 2; less than 6.36 in data set [11]. Also, in data set [4], the pEC50 was 7.19. In data set [7], this molecule returned a Cmax of 1800 nM. In addition, the Tmax in data set [8] turned out to be 2 h. The AUC in data set [9] is 9.19 µM·h. The concentration at 12 h in data set [10] came out at 180 nM. In the data set on Mus musculus [12], the inhibition result was “Active”. For the same molecule, the inhibition entry in the data set with Mus musculus [13] was “inactive”. For the same molecule, the Imax in [14] worked out at 44%.
